Assay results as given in ChEMBL document CHEMBL4138126, “Synthesis, antiproliferative, anti-tubulin activity, and docking study of new 1,2,4-triazoles as potential combretastatin analogues” (Eur J Med Chem, 2017).

How the values were obtained:
RPMI-8226 = test: Growth inhibition of human RPMI8226 cells assessed as cell growth at 10 uM after 48 hrs by sulforhodamine B assay; assay type: functional; conditions: RPMI-8226, 48 h, read-out: Activity
Method in brief: (§1)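 NCI 60-cell-line panel screen (nine cancer types). Compounds added at single concentration 10^-5 M, cultures incubated 48 h; growth inhibition percentages reported.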

HCT-15 = test: Growth inhibition of human HCT15 cells assessed as cell growth at 10 uM after 48 hrs by sulforhodamine B assay; assay type: functional; conditions: HCT-15, 48 h, read-out: Activity; method in brief: as §1
KM12 = test: Growth inhibition of human KM12 cells assessed as cell growth at 10 uM after 48 hrs by sulforhodamine B assay; assay type: functional; conditions: KM12, 48 h, read-out: Activity; method in brief: as §1
MDA-MB-435 = test: Growth inhibition of human MDA-MB-435 cells assessed as cell growth at 10 uM after 48 hrs by sulforhodamine B assay; assay type: functional; conditions: MDA-MB-435, 48 h, read-out: Activity; method in brief: as §1
CCRF-CEM = test: Growth inhibition of human CCRF-CEM cells assessed as cell growth at 10 uM after 48 hrs by sulforhodamine B assay; assay type: functional; conditions: read-out: Activity; method in brief: as §1
DU-145 = test: Growth inhibition of human DU145 cells assessed as cell growth at 10 uM after 48 hrs by sulforhodamine B assay; assay type: functional; conditions: DU-145, 48 h, read-out: Activity; method in brief: as §1
LOX IMVI = test: Growth inhibition of human LOXIMVI cells assessed as cell growth at 10 uM after 48 hrs by sulforhodamine B assay; assay type: functional; conditions: read-out: Activity; method in brief: as §1
NCI-H226 = test: Growth inhibition of human NCI-H226 cells assessed as cell growth at 10 uM after 48 hrs by sulforhodamine B assay; assay type: functional; conditions: NCI-H226, 48 h, read-out: Activity; method in brief: as §1
SNB-19 = test: Growth inhibition of human SNB19 cells assessed as cell growth at 10 uM after 48 hrs by sulforhodamine B assay; assay type: functional; conditions: SNB-19, 48 h, read-out: Activity
Method in brief: (§2)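 NCI 60-cell-line panel from nine tumour types (leukaemia, lung, colon, CNS, melanoma, ovarian, renal, prostate, breast). Each compound was added at one single concentration, and cultures were incubated for 48 h. Results are reported as percent growth inhibition.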

SNB-75 = test: Growth inhibition of human SNB75 cells assessed as cell growth at 10 uM after 48 hrs by sulforhodamine B assay; assay type: functional; conditions: SNB-75, 48 h, read-out: Activity; method in brief: as §2
Malme-3M = test: Growth inhibition of human MALME-3M cells assessed as cell growth at 10 uM after 48 hrs by sulforhodamine B assay; assay type: functional; conditions: read-out: Activity; method in brief: as §1
HT-29 = test: Growth inhibition of human HT-29 cells assessed as cell growth at 10 uM after 48 hrs by sulforhodamine B assay; assay type: functional; conditions: HT-29, 48 h, read-out: Activity; method in brief: as §1
SF-539 = test: Growth inhibition of human SF539 cells assessed as cell growth at 10 uM after 48 hrs by sulforhodamine B assay; assay type: functional; conditions: SF-539, 48 h, read-out: Activity; method in brief: as §1
SK-OV-3 = test: Growth inhibition of human SKOV3 cells assessed as cell growth at 10 uM after 48 hrs by sulforhodamine B assay; assay type: functional; conditions: SK-OV-3, 48 h, read-out: Activity; method in brief: as §1
HOP-92 = test: Growth inhibition of human HOP92 cells assessed as cell growth at 10 uM after 48 hrs by sulforhodamine B assay; assay type: functional; conditions: HOP-92, 48 h, read-out: Activity; method in brief: as §1
SW-620 = test: Growth inhibition of human SW620 cells assessed as cell growth at 10 uM after 48 hrs by sulforhodamine B assay; assay type: functional; conditions: SW-620, 48 h, read-out: Activity; method in brief: as §2
T47D = test: Growth inhibition of human T47D cells assessed as cell growth at 10 uM after 48 hrs by sulforhodamine B assay; assay type: functional; conditions: read-out: Activity; method in brief: as §2
SK-MEL-2 = test: Growth inhibition of human SK-MEL-2 cells assessed as cell growth at 10 uM after 48 hrs by sulforhodamine B assay; assay type: functional; conditions: SK-MEL-2, 48 h, read-out: Activity; method in brief: as §1
OVCAR-5 = test: Growth inhibition of human OVCAR5 cells assessed as cell growth at 10 uM after 48 hrs by sulforhodamine B assay; assay type: functional; conditions: OVCAR-5, 48 h, read-out: Activity; method in brief: as §1
HepG2 = test: Cytotoxicity in human HepG2 cells assessed as reduction in cell viability incubated for 48 hrs by MTT assay; assay type: functional, cell-based; conditions: HepG2, 48 h
Method in brief: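 HepG2 and HL60 (ATCC) grown in DMEM with 10% FBS, 2 mM L-glutamine, penicillin/streptomycin, amphotericin B at 37 °C, 5% CO2. Samples dissolved in DMSO, diluted thousandfold in assay. Cells seeded in serum-free medium, treated with serial concentrations 48 h; MTT 4 h, formazan dissolved in acidified isopropanol, A570. Triplicates averaged; viability relative to untreated/vehicle control.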

SF-295 = test: Growth inhibition of human SF295 cells assessed as cell growth at 10 uM after 48 hrs by sulforhodamine B assay; assay type: functional; conditions: SF-295, 48 h, read-out: Activity; method in brief: as §1
OVCAR-3 = test: Growth inhibition of human OVCAR3 cells assessed as cell growth at 10 uM after 48 hrs by sulforhodamine B assay; assay type: functional; conditions: OVCAR-3, 48 h, read-out: Activity; method in brief: as §1
NCI/ADR-RES = test: Growth inhibition of human NCI-ADR-RES cells assessed as cell growth at 10 uM after 48 hrs by sulforhodamine B assay; assay type: functional; conditions: read-out: Activity; method in brief: as §1
MCF7 = test: Growth inhibition of human MCF7 cells assessed as cell growth at 10 uM after 48 hrs by sulforhodamine B assay; assay type: functional; conditions: MCF7, 48 h, read-out: Activity; method in brief: as §1
NCI-H23 = test: Growth inhibition of human NCI-H23 cells assessed as cell growth at 10 uM after 48 hrs by sulforhodamine B assay; assay type: functional; conditions: NCI-H23, 48 h, read-out: Activity; method in brief: as §1
PC-3 = test: Growth inhibition of human PC3 cells assessed as cell growth at 10 uM after 48 hrs by sulforhodamine B assay; assay type: functional; conditions: PC-3, 48 h, read-out: Activity; method in brief: as §1
RXF 393 = test: Growth inhibition of human RXF393 cells assessed as cell growth at 10 uM after 48 hrs by sulforhodamine B assay; assay type: functional; conditions: RXF 393, 48 h, read-out: Activity; method in brief: as §1
786-0 = test: Growth inhibition of human 786-0 cells assessed as cell growth at 10 uM after 48 hrs by sulforhodamine B assay; assay type: functional; conditions: 786-0, 48 h, read-out: Activity; method in brief: as §1
OVCAR-4 = test: Growth inhibition of human OVCAR4 cells assessed as cell growth at 10 uM after 48 hrs by sulforhodamine B assay; assay type: functional; conditions: OVCAR-4, 48 h, read-out: Activity; method in brief: as §1
NCI-H522 = test: Growth inhibition of human NCI-H522 cells assessed as cell growth at 10 uM after 48 hrs by sulforhodamine B assay; assay type: functional; conditions: NCI-H522, 48 h, read-out: Activity; method in brief: as §1
M14 = test: Growth inhibition of human M14 cells assessed as cell growth at 10 uM after 48 hrs by sulforhodamine B assay; assay type: functional; conditions: M14, 48 h, read-out: Activity; method in brief: as §1
A498 = test: Growth inhibition of human A498 cells assessed as cell growth at 10 uM after 48 hrs by sulforhodamine B assay; assay type: functional; conditions: A498, 48 h, read-out: Activity; method in brief: as §1

| Compound | growth at 10 µM (RPMI-8226) [%] | growth at 10 µM (HCT-15) [%] | growth at 10 µM (KM12) [%] | growth at 10 µM (MDA-MB-435) [%] | growth at 10 µM (CCRF-CEM) [%] | growth at 10 µM (DU-145) [%] | growth at 10 µM (LOX IMVI) [%] | growth at 10 µM (NCI-H226) [%] | growth at 10 µM (SNB-19) [%] | growth at 10 µM (SNB-75) [%] | growth at 10 µM (Malme-3M) [%] | growth at 10 µM (HT-29) [%] | growth at 10 µM (SF-539) [%] | growth at 10 µM (SK-OV-3) [%] | growth at 10 µM (HOP-92) [%] | growth at 10 µM (SW-620) [%] | growth at 10 µM (T47D) [%] | growth at 10 µM (SK-MEL-2) [%] | growth at 10 µM (OVCAR-5) [%] | IC50 (HepG2) [µM] | also measured |
| --- | --- | --- | --- | --- | --- | --- | --- | --- | --- | --- | --- | --- | --- | --- | --- | --- | --- | --- | --- | --- | --- |
| COc1cccc(-n2nc(C(=O)NCc3ccccc3OC)nc2-c2cc(OC)c(OC)c(OC)c2)c1 | 100 | 96.8 | 95.6 | 90.8 | 107 | 106 | 95.9 | 96.8 | 100 | 63 | 99.7 | 81.3 | 96.5 | 96.7 | 108 | 111 | 75.8 | 77.8 | 113 | 1.67 | growth at 10 µM (SF-295): 95.1%; growth at 10 µM (OVCAR-3): 101%; growth at 10 µM (NCI/ADR-RES): 77.4%; growth at 10 µM (MCF7): 98.7%; growth at 10 µM (NCI-H23): 90.7%; growth at 10 µM (PC-3): 104%; growth at 10 µM (RXF 393): 107%; growth at 10 µM (786-0): 94%; growth at 10 µM (OVCAR-4): 90.8%; growth at 10 µM (NCI-H522): 60.5%; growth at 10 µM (M14): 99.8%; growth at 10 µM (A498): 104% |
| CCOc1ccc(-n2nc(C(=O)Nc3cc(OC)c(OC)c(OC)c3)nc2-c2cc(OC)c(OC)c(OC)c2)cc1 | 55.7 | 82.1 | 81.8 | 79.6 | 66.5 | 99.1 | 89 | 78.1 | 82.1 | 65.6 | 85.2 | 84.6 | 87.8 | 99.7 | 69.9 | 95.5 | 51.4 | 85.6 | 102 | 37.8 | growth at 10 µM (SF-295): 95.9%; growth at 10 µM (OVCAR-3): 86.9%; growth at 10 µM (NCI/ADR-RES): 85.8%; growth at 10 µM (MCF7): 83.2%; growth at 10 µM (NCI-H23): 85%; growth at 10 µM (PC-3): 70.2%; growth at 10 µM (RXF 393): 83.8%; growth at 10 µM (786-0): 77.1%; growth at 10 µM (OVCAR-4): 68.1%; growth at 10 µM (NCI-H522): 65.9%; growth at 10 µM (M14): 91.5%; growth at 10 µM (A498): 67.3% |
